From ChEMBL document CHEMBL5053555, “Design, Synthesis, and Evaluation of Potent, Selective, and Bioavailable AKT Kinase Degraders” (J Med Chem, 2021)
Calls of active or inactive are those of the source. The calls are words filed in the database; no cut-off is given here.

Tests used:
[1] = target: T1, von Hippel-Lindau disease tumor suppressor/AKT (Homo sapiens) (UniProt P31751+Q9Y243+P31749+P40337); assay: Protac activity at VHL/AKT in human PC-3 cells assessed as reduction in total AKT level at 1 uM after 24 hrs by Western blot analysis; format: cell-based
Outline: (§1)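 PC3 cells were exposed to compound at 1 μM for 24 h, with GSK690693 as reference inhibitor. Lysates were immunoblotted for total AKT, P-AKT S473, P-PRAS40 T246 and P-S6 S240/244, with β-actin as loading control. Detection was by HRP chemiluminescence on film.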

[2] = target: T1, von Hippel-Lindau disease tumor suppressor/AKT (Homo sapiens); assay: Protac activity at VHL/AKT in human PC-3 cells assessed as reduction in phosphorylated AKT level at 1 uM after 24 hrs by Western blot analysis; format: cell-based; outline: as §1
[3] = target: T2, Protein cereblon/AKT (Homo sapiens) (UniProt P31751+Q9Y243+P31749+Q96SW2); assay: Protac activity at CRBN/AKT in human PC-3 cells assessed as reduction in phosphorylated AKT level at 1 uM after 24 hrs by Western blot analysis; format: cell-based; outline: as §1
[4] = target: T2, Protein cereblon/AKT (Homo sapiens); assay: Protac activity at CRBN/AKT in human PC-3 cells assessed as reduction in total AKT level at 1 uM after 24 hrs by Western blot analysis; format: cell-based; outline: as §1
[5] = target: T2, Protein cereblon/AKT (Homo sapiens); assay: Protac activity at CRBN/AKT in human PC-3 cells assessed as reduction in S6 phosphorylation at 1 uM after 24 hrs by Western blot analysis; format: cell-based; outline: as §1
[6] = target: T2, Protein cereblon/AKT (Homo sapiens); assay: Protac activity at CRBN/AKT in human PC-3 cells assessed as reduction in PRAS40 phosphorylation at 1 uM after 24 hrs by Western blot analysis; format: cell-based; outline: as §1
[7] = target: T1, von Hippel-Lindau disease tumor suppressor/AKT (Homo sapiens); assay: Protac activity at VHL/AKT in human BT-474 cells assessed as reduction in total AKT level after 24 hrs by Western blot analysis; format: cell-based; settings: dose 1-10 µM
Outline: (§2)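 BT474 cells were treated 24 h with compound and lysed in IP lysis buffer (Tris pH 7.5, Triton X-100, phosphatase and protease inhibitors). Lysates were normalised by BCA and run on 4–12% Bis–Tris gels with PVDF wet transfer. Blots were probed for total AKT, P-AKT S473, P-PRAS40 T246 and P-S6 S240/244, with β-actin loading control and HRP chemiluminescence.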

BT-474 [8] = assay: Antiproliferative activity against human BT-474 cells assessed as growth inhibition incubated for 5 days by IncuCyte live-cell imaging analysis; format: functional; settings: BT-474, 120 h, time 5 day
MDA-MB-468 [9] = assay: Antiproliferative activity against human MDA-MB-468 cells assessed as growth inhibition incubated for 5 days by IncuCyte live-cell imaging analysis; format: functional; settings: MDA-MB-468, 120 h, time 5 day
MDA-MB-468 [10] = assay: Induction of apoptosis in human MDA-MB-468 cells at 2.5 uM measured upto 120 hrs by IncuCyte live-cell automated imaging analysis; format: functional
Outline: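 MDA-MB-468 cells (1–3 × 10³/well, triplicate wells) grown with compound in DMEM/10% FBS at 37 °C, 5% CO₂. DRAQ7 at 1.5 μM was added to the medium, and apoptotic red-fluorescent counts were imaged on an IncuCyte over 5 days.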

[11] = mouse, in vivo, ip, 50 mg/kg, 2 h
Mus musculus = assay: Toxicity in Swiss albino mouse assessed as tolerability at 50 mg/kg, ip measured upto 8 hrs by LC-MS/MS method; format: organism-based; settings: in vivo
PC-3 = assay: Antiproliferative activity against human PC-3 cells assessed as growth inhibition incubated for 5 days by IncuCyte live-cell imaging analysis; format: functional; settings: PC-3, 120 h, time 5 day
BT-474 [12] = assay: Inhibition of colony formation in human BT-474 cells at 0.1 to 10 uM after 14 days by crystal violet staining based assay; format: functional, cell-based; settings: dose 0.1-10 µM, time 14.0 day
Outline: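 BT474 cells were cultured 14 days with compound, and medium plus compound was replenished every 2 days. Viable cells were stained with 0.5% crystal violet and quantified.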

[13] = target: T2, Protein cereblon/AKT (Homo sapiens); assay: Protac activity at CRBN/AKT in human BT-474 cells assessed as reduction in PRAS40 phosphorylation at 1 uM after 24 hrs by Western blot analysis; format: cell-based; outline: as §2
in vivo [14] = settings: Swiss albino, mouse, ip, 50 mg/kg
in vivo [15] = settings: Swiss albino, mouse, ip, 50 mg/kg; remark: listed apart in the source
[16] = target: T1, von Hippel-Lindau disease tumor suppressor/AKT (Homo sapiens); assay: Protac activity at VHL/AKT in human BT-474 cells assessed as reduction in total AKT level at 5 to 10 uM after 24 hrs by Western blot analysis; format: cell-based; settings: dose 5-10 µM; outline: as §2
[17] = target: T1, von Hippel-Lindau disease tumor suppressor/AKT (Homo sapiens); assay: Protac activity at VHL/AKT in human BT-474 cells assessed as reduction in phosphorylated AKT level at 5 to 10 uM after 24 hrs by Western blot analysis; format: cell-based; settings: dose 5-10 µM; outline: as §2
[18] = target: T1, von Hippel-Lindau disease tumor suppressor/AKT (Homo sapiens); assay: Protac activity at VHL/AKT in human PC-3 cells assessed as reduction in PRAS40 phosphorylation at 1 uM after 24 hrs by Western blot analysis; format: cell-based; outline: as §1
[19] = target: T1, von Hippel-Lindau disease tumor suppressor/AKT (Homo sapiens); assay: Protac activity at VHL/AKT in human PC-3 cells assessed as reduction in S6 phosphorylation at 1 uM after 24 hrs by Western blot analysis; format: cell-based; outline: as §1

CCn1c(-c2nonc2N)nc2c(C#CC(C)(C)O)ncc(OCCCNCCCC(=O)NCCOCCOCCOCCOCCOCCC(=O)N[C@H](C(=O)N3C[C@H](O)C[C@H]3C(=O)NCc3ccc(-c4scnc4C)cc3)C(C)(C)C)c21
Activity [1]: inactive
Activity [2]: inactive

CCn1c(-c2nonc2N)nc2c(C#CC(C)(C)O)ncc(OCCCNCCCC(=O)NCCOCCOCCOCCOCCNc3cccc4c3C(=O)N(C3CCC(=O)NC3=O)C4=O)c21 (stereo unspecified)
Activity [3]: Active
Activity [4]: Active

CCn1c(-c2nonc2N)nc2c(C#CC(C)(C)O)ncc(OCCCNCCCC(=O)NCCCCCCCCNc3cccc4c3C(=O)N(C3CCC(=O)NC3=O)C4=O)c21 (stereo unspecified)
Activity [5]: Active
Activity [6]: inactive
Activity [3]: Active
Activity [4]: Active

CCn1c(-c2nonc2N)nc2c(C#CC(C)(C)O)ncc(OCCCNCCCC(=O)NCCOCCOCCOCC(=O)N[C@H](C(=O)N3C[C@H](O)C[C@H]3C(=O)NCc3ccc(-c4scnc4C)cc3)C(C)(C)C)c21
Activity [1]: inactive
Activity [2]: inactive

CCn1c(-c2nonc2N)nc2c(C#CC(C)(C)O)ncc(OCCCNCCCC(=O)NCCOCCOCCNc3cccc4c3C(=O)N(C3CCC(=O)NC3=O)C4=O)c21 (stereo unspecified)
Activity [3]: Active
Activity [4]: Active

CCn1c(-c2nonc2N)nc2c(C#CC(C)(C)O)ncc(OCCCNCCCC(=O)NCCOCCOCCOCCNc3cccc4c3C(=O)N(C3CCC(=O)NC3=O)C4=O)c21 (stereo unspecified)
Activity [3]: Active
Activity [4]: Active

Cc1ncsc1-c1ccc(CNC(=O)[C@@H]2C[C@@H](O)CN2C(=O)[C@@H](NC(=O)CCCCNC(=O)CCNC[C@@H](C(=O)N2CCN(c3ncnc4c3[C@H](C)C[C@H]4O)CC2)c2ccc(Cl)cc2)C(C)(C)C)cc1
Activity [7]: Dose-dependent effect

CCn1c(-c2nonc2N)nc2c(C#CC(C)(C)O)ncc(OCCCNCCCC(=O)NCCOCCNc3cccc4c3C(=O)N(C3CCC(=O)NC3=O)C4=O)c21 (stereo unspecified)
Activity [3]: Active
Activity [4]: Active

Cc1ncsc1-c1ccc([C@H](C)NC(=O)[C@H]2C[C@H](O)CN2C(=O)[C@@H](NC(=O)CCCCCCCCCCC(=O)NCCNC[C@@H](C(=O)N2CCN(c3ncnc4c3[C@H](C)C[C@H]4O)CC2)c2ccc(Cl)cc2)C(C)(C)C)cc1
GI50 (BT-474 [8]): 3.1 µM

C[C@@H]1C[C@@H](O)c2ncnc(N3CCN(C(=O)[C@H](CNCCC(=O)NCCCCCCCCNc4cccc5c4C(=O)N(C4CCC(=O)NC4=O)C5=O)c4ccc(Cl)cc4)CC3)c21 (stereo partly specified)
GI50 (MDA-MB-468 [9]): 5.7 µM
GI50 (BT-474 [8]): 0.7 µM
Activity (MDA-MB-468 [10]): < 3%
Cmax [11]: 1400 nM
Activity (Mus musculus): Non-Toxic
GI50 (PC-3): 7.4 µM
inhibition (BT-474 [12]): Active

C[C@@H]1C[C@@H](O)c2ncnc(N3CCN(C(=O)[C@H](CNCCNC(=O)CCCCCCCCNc4cccc5c4C(=O)N(C4CCC(=O)NC4=O)C5=O)c4ccc(Cl)cc4)CC3)c21 (stereo partly specified)
Activity [13]: Active

CCn1c(-c2nonc2N)nc2c(C#CC(C)(C)O)ncc(OCCCNCCCC(=O)NCCOCCC(=O)N[C@H](C(=O)N3C[C@H](O)C[C@H]3C(=O)NCc3ccc(-c4scnc4C)cc3)C(C)(C)C)c21
Activity [1]: inactive
Activity [2]: inactive

Cc1ncsc1-c1ccc([C@H](C)NC(=O)[C@@H]2C[C@@H](O)CN2C(=O)[C@@H](NC(=O)CCCCCCCCCCC(=O)NCCNC[C@@H](C(=O)N2CCN(c3ncnc4c3[C@H](C)C[C@H]4O)CC2)c2ccc(Cl)cc2)C(C)(C)C)cc1
GI50 (MDA-MB-468 [9]): 3.8 µM
Cmax at 2 h (in vivo [14]): 3500 nM
GI50 (BT-474 [8]): 1.3 µM
Cmax at 8 h (in vivo [15]): 3000 nM
Activity (MDA-MB-468 [10]): < 3%
Activity (Mus musculus): Non-Toxic
GI50 (PC-3): 9.2 µM

CCn1c(-c2nonc2N)nc2c(C#CC(C)(C)O)ncc(OCCCNCCCC(=O)NCCOCCOCCOCCOCCC(=O)N[C@H](C(=O)N3C[C@H](O)C[C@H]3C(=O)NCc3ccc(-c4scnc4C)cc3)C(C)(C)C)c21
Activity [1]: inactive
Activity [2]: inactive

CCn1c(-c2nonc2N)nc2c(C#CC(C)(C)O)ncc(OCCCNCCCC(=O)NCCOCCOCCOCCC(=O)N[C@H](C(=O)N3C[C@H](O)C[C@H]3C(=O)NCc3ccc(-c4scnc4C)cc3)C(C)(C)C)c21
Activity [1]: inactive
Activity [2]: inactive

Cc1ncsc1-c1ccc(CNC(=O)[C@@H]2C[C@@H](O)CN2C(=O)[C@@H](NC(=O)COCCNC(=O)CCNC[C@@H](C(=O)N2CCN(c3ncnc4c3[C@H](C)C[C@H]4O)CC2)c2ccc(Cl)cc2)C(C)(C)C)cc1
Activity [16]: Active
Activity [17]: Active

CCn1c(-c2nonc2N)nc2c(C#CC(C)(C)O)ncc(OCCCNCCCC(=O)NCCOCCOCCOCCOCCOCCNc3cccc4c3C(=O)N(C3CCC(=O)NC3=O)C4=O)c21 (stereo unspecified)
Activity [3]: Active
Activity [4]: Active

CCn1c(-c2nonc2N)nc2c(C#CC(C)(C)O)ncc(OCCCNCCCC(=O)NCCOCCOCC(=O)N[C@H](C(=O)N3C[C@H](O)C[C@H]3C(=O)NCc3ccc(-c4scnc4C)cc3)C(C)(C)C)c21
Activity [1]: inactive
Activity [2]: inactive

CCn1c(-c2nonc2N)nc2c(C#CC(C)(C)O)ncc(OCCCNCCCC(=O)NCCOCC(=O)N[C@H](C(=O)N3C[C@H](O)C[C@H]3C(=O)NCc3ccc(-c4scnc4C)cc3)C(C)(C)C)c21
Activity [1]: inactive
Activity [2]: inactive

CCn1c(-c2nonc2N)nc2c(C#CC(C)(C)O)ncc(OCCCNCCCC(=O)NCCOCCOCCC(=O)N[C@H](C(=O)N3C[C@H](O)C[C@H]3C(=O)NCc3ccc(-c4scnc4C)cc3)C(C)(C)C)c21
Activity [1]: inactive
Activity [2]: inactive

CC(C)NC[C@@H](C(=O)N1CCN(c2ncnc3c2[C@H](C)C[C@H]3O)CC1)c1ccc(Cl)cc1 [IPATASERTIB]
GI50 (MDA-MB-468 [9]): 3.7 µM
GI50 (PC-3): 7.6 µM

CCn1c(-c2nonc2N)nc2c(C#CC(C)(C)O)ncc(OCCCNCCCC(=O)NCCCCCCCCCCC(=O)N[C@H](C(=O)N3C[C@H](O)C[C@H]3C(=O)NCc3ccc(-c4scnc4C)cc3)C(C)(C)C)c21
Activity [1]: Active
Activity [18]: inactive
Activity [2]: Active
Activity [19]: Active

C[C@@H]1C[C@@H](O)c2ncnc(N3CCN(C(=O)[C@H](CNCCC(=O)NCCCCCCCCNc4cccc5c4C(=O)N(C4CCC(=O)N(C)C4=O)C5=O)c4ccc(Cl)cc4)CC3)c21 (stereo partly specified)
GI50 (BT-474 [8]): 3.3 µM
